Screens: PubChem, Sanford-Burnham Center for Chemical Genomics
Shown are actives, neighbours in structure and some others; about 2.5% of the full set was active somewhere.
Diaph act CS: diaphorase activation or chemical reduction counter-screen | Diaphorase/resazurin coupled assay, resorufin fluorescence, 16 min; stronger effect = higher value; 1 = vehicle wells, 0 = NADH-free wells | activation factor at 20 µM | actives 0.005% (n = 190,000);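 active = diaphorase activity raised at least twofold by the compound at 20 µM; inactive = activation factor below 2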
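test system = bacterial diaphorase enzyme (C. kluyveri) | quantity = enzyme 0.07 U/mL final | reagent = NADH substrate 0.114 mM plus resazurin dye 0.1 mM, final | incubation = 16 min enzyme reaction, ambient temperature | buffer or medium = HEPES pH 7.4 buffer with MgCl2 and Tween 20 | signal = fluorescence of resorufin, 544 nm excitation, 590 nm emission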
Diaphorase inh: inhibits diaphorase or chemically oxidizes, flagging diaphorase assay artifacts; diaphorase resazurin-to-resorufin fluorescence, NADH, 16 min; bacterial (C. kluyveri) enzyme, not human; inhibition, % at 20 µM; actives 0.69% (n = 190,000);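 active = primary screen inhibition at 20 µM above a set limit, cut at about 50% in these data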;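 also: plate controls were DMSO with full reaction for no effect and wells lacking NADH for full effect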
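Test system: Clostridium kluyveri diaphorase enzyme / Quantity: diaphorase at 0.14 U/mL in enzyme working solution / Incubation: 16-min room-temperature incubation before reading / Benchmarks: NADH-free wells as positive control, DMSO-only neutral wells / Signal: resorufin fluorescence 544/590 nm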
PMI act hi M6P: PMI (human) activation, high substrate. P34949. coupled PMI enzyme assay, resazurin fluorescence, 20 min; stronger effect = higher value; 1 = untreated enzyme, 0 = substrate-free blank. actives 0.34% (n = 190,000). activation factor at 20 µM;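 active = activation factor of 2 or more at 20 µM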
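Test system: human phosphomannose isomerase with PGI, G6PDH, diaphorase coupling enzymes / Doses: 20 µM compound, 1% DMSO / Times: enzyme reaction with compound 20 min at room temperature / Measured by: Diaphorase-driven resazurin-to-resorufin fluorescence, excitation 544, emission 590 nm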
PMI act: phosphomannose isomerase (human) activation; purified human PMI, coupled resazurin fluorescence, 20 min; stronger effect = higher value; 1 = vehicle control, 0 substrate-free wells; activation factor at 20 µM; actives 0.005% (n = 190,000); AID 1214;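 active = activation factor of 2 or more at 20 µM, relative to plate controls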
FLuc inhib CS: counter-screen for luciferase assay inhibitors: firefly luciferase inhibition; actives 1.5% (n = 200,000); inhibition, % at 10 µM; P08659; ATPLite firefly luciferase biochemical luminescence, 10 min; AID 1006;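 active = inhibition above about 50% when tested at 10 µM, limit read from the data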
Target sequence (P08659 whole entry, looked up): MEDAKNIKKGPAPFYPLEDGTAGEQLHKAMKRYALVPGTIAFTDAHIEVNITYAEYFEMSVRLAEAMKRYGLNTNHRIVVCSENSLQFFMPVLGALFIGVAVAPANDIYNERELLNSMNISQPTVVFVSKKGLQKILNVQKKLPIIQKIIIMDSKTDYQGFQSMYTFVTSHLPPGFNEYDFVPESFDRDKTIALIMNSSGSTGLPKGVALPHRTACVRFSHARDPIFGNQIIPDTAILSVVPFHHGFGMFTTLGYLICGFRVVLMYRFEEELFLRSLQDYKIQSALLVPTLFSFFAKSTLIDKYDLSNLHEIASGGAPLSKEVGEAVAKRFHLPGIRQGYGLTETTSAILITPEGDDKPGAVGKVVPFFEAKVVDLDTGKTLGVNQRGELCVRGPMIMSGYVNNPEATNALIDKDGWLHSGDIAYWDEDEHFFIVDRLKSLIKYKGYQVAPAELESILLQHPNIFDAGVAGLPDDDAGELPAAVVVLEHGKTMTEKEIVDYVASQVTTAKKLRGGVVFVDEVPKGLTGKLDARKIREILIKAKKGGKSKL
FLuc stim CS: firefly luciferase counter-screen for stimulation assays; P08659; ATPlite luciferase biochemical, luminescence, 10 min; 0 = ATP-free wells, 1 = DMSO control; activation factor at 10 µM; 200,000 tested, under 10 active;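 active = luciferase activation factor, scaled between plate controls, of at least 2 with compound at 10 µM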
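Assay system: Luciferase/luciferin detection reagent, cell-free biochemical luciferase assay / Also added: ATP substrate / Schedule: 10 min at ambient temperature / Measured by: luminescence measurement of luciferase light output / Benchmarks: low control with PBS replacing ATP, high control enzyme plus ATP without compound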
* hit, by the source's call.

SMILES	Diaph act CS	Diaphorase inh	PMI act hi M6P	PMI act	FLuc inhib CS	FLuc stim CS
COc1ccc(-c2nsc3c(N4CCCCC4)ncnc23)cc1	0.8	15	0.8	0.8	89*	0.1
O=C(Nc1cccnc1)c1cc(-c2ccc(F)cc2)on1	1	1	1.1	1.2	54*	0.5
COc1cc(/C=C2\SC(=O)N(c3ccc(Cl)cc3)C2=O)cc([N+](=O)[O-])c1O	0.2	82*	0.8	0.7	-1	1
O=C(Nc1ccc(NC(=O)C2CCCCC2)cn1)c1ccco1	1	4	0.9	1.1	86*	0.1
Nc1ccc(C(=O)Nc2nc3ccccc3s2)cc1	0.9	13	0.8	0.8	74*	0.3
Cn1cccc1-c1cc(C(=O)N/N=C/C=C/c2ccccc2)[nH]n1	0.8	22	0.8	0.9	-2	1
CCOc1ccc(NC(=O)Nc2ccccc2SC)cc1	0.9	9	1	0.9	50*	0.5
CC(C)(C)C(=O)Nc1cccc(-c2nc3ccccc3c(=O)o2)c1	1	1	1.1	1.1	20	0.8
Fc1ccc2nc(Nc3nc4cc5c(cc4s3)OCCO5)sc2c1	0.8	15	0.9	0.9	52*	0.5
Cc1ccccc1NC(=O)c1sc2nc3c(c(-c4ccco4)c2c1N)CCC3	0.5	53*	0.8	1.1	-6	1.1
CCOC(=O)Cc1csc(NC(=O)CCSc2ccccc2)n1	0.9	12	1	1	-1	1
Cc1cc(O)c(/C=N/c2ccccn2)c(=O)o1	0.9	11	1.3	1.1	-2	1
CSc1nc(-c2ccc(C)cc2)[nH]c1S(=O)(=O)c1ccccc1	0.8	19	1.1	1.1	-8	1.1
Cc1cccc(OCC(=O)NC(Cc2c[nH]c3ccccc23)C(=O)O)c1C (configuration not stated)	1	-2	1	1.2	-1	1
O=C(Nc1ccc2c(c1)OCCO2)c1coc2ccccc2c1=O	0.9	5	0.9	1	97*	0
O=C(COc1ccccc1C(=O)Nc1ccccc1)NCCc1ccccc1	0.9	8	0.9	0.9	57*	0.4
Oc1ccc(O)c(-c2cnns2)c1	0.8	16	0.9	1	-2	1
COc1ccccc1C/C(N)=N/O	0.9	10	1	1	2	1
CC1CCCCN1C(=O)/C=C/c1ccccc1[N+](=O)[O-] (configuration not stated)	1	3	0.8	0.9	0	1
CCOC(=O)c1ccccc1NC(=O)/C=C/C(=O)O	1	-5	1.2	1.2	0	1
Cc1cc(C(=O)N/N=C/c2ccc(O)c(O)c2O)c(C)n1-c1ccccc1	0.1	89*	0.3	0.2	70*	0.3
Cc1nnc(SCCOc2ccccc2)s1	1	0	1.1	1.3	3	1
CCOC(=O)C1=C(C)NC2=C(C(=O)CC(C)(C)C2)C1c1ccc2c(c1)CCCN2C (configuration not stated)	0.9	10	2*	1.5	-3	1
O=C(Nc1sc2c(c1C(=O)O)CCCCC2)c1ccccc1F	0.8	16	1	0.9	61*	0.4
Cc1ccccc1-n1c(C)cc(/C=C2/C(=N)N3C(c4ccccc4)=CSC3=NC2=O)c1C	0.9	8	0.9	0.9	5	1
SMILES	Diaph act CS	Diaphorase inh	PMI act hi M6P	PMI act	FLuc inhib CS	FLuc stim CS
Cc1cccc(-n2c(SCC(=O)N3CCCC3)nc3n[nH]c(C)c3c2=N)c1	0.3	68*	0.9	1	-4	1
Cc1ccc(C(=O)Nc2ccc(O)cc2C(=O)O)cc1C	0.9	9	1	1	69*	0.3
Cc1ccc(/C=C/C(=O)c2nc3ccccc3[nH]2)cc1	0.9	6	0.9	0.9	94*	0.1
CCOC(=O)c1cnc2c(-c3ccccc3)c(C)nn2c1N	0.8	15	0.9	0.9	14	0.9
COc1cc(SC)ccc1C(=O)Nc1ccc2c(c1)OCO2	0.8	15	0.9	0.9	72*	0.3
O=C(COc1ccc(Cl)cc1Cl)Nc1cccnc1	0.9	7	1	1.1	58*	0.4
Cc1ccc(-n2ncc(C(=O)Nc3cc(Cl)cc(Cl)c3)c2C2CCNCC2)cc1C	1	2	0.9	1	-6	1.1
O=C1C=CC(O)(c2cc(=O)c3c(O)cc(O)cc3o2)C=C1	0.9	10	1	1.1	-7	1.1
COc1cccc2cc(C(=O)Nc3ccc(F)cc3)c(=Nc3ccc(C(=O)O)cc3)oc12	0.4	62*	1.1	1	-1	1
Cc1ccc(C2C(C#N)=C(N)SC(N)=C2C#N)o1	0.3	66*	1.1	1.1	-4	1
COc1c(/C=N/NC(=O)c2ccccc2O)c(CCN(C)C(C)=O)cc2c1OCO2	0.9	6	0.9	0.8	85*	0.2
O=C(NC1CCCC1)C(c1ccc(F)cc1)N(Cc1ccc(F)cc1)C(=O)CCl (configuration not stated)	0.9	10	1.1	1	-3	1
O=C(N/N=C/c1ccccn1)c1ccc(N/N=C/c2ccccn2)cc1	1	4	1.4	1.5	72*	0.3
CC1CCc2nc3sc4c(c3c(N)c2C1)CCCC4 (configuration not stated)	0.9	14	0.9	0.9	30	0.7
O=c1c2ccccc2cnn1-c1ccc(Br)cc1	0.9	7	1	0.9	48	0.5
Clc1ccc(CSc2ccc(-c3ccccn3)nn2)cc1	1	-2	1.2	1	0	1
CCn1cc(CNCc2cn(C)nc2-c2ccc(C3CCCCC3)cc2)cn1	1	2	0.9	0.9	2	1
Cc1oc2c(c1C(=O)c1ccc(Cl)cc1)C(=O)C(=O)c1ccccc1-2	0.4	60*	0.3	0.4	-10	1.1
Cc1ccc(Nc2nc(=O)c3cccnc3s2)cc1	0.9	10	1	1	17	0.8
COc1ccc(N=C(C)C2=C(O)c3ccccc3C2=O)cc1	0.8	15	0.9	1	81*	0.2
CC1CCc2sc(-c3n[nH]c(=S)o3)cc2C1 (configuration not stated)	1	-4	1.2	1.2	57*	0.4
Cc1ccc(C(=O)N/N=C\c2ccccc2[N+](=O)[O-])cn1	1.1	-8	1.1	1.1	78*	0.2
